Hits are enriched below; roughly 3.5% of the tested compounds scored in any of these assays.
ABCG2 inh: ABCG2 efflux pump inhibitors, primary screen, multiplex with ABCB1, IgMXP3 cells, flow cytometry | Broad substrate specificity ATP-binding cassette transporter ABCG2 (Homo sapiens), Q9UNQ0 | JC-1 efflux | inhibition, % at 6.6 µM | 190,000 tested, 0.1% active | AID 1325, 2008;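 active means inhibition above 80%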;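 further: 0% = DMSO and 100% = nicardipine control wells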
Target sequence (Q9UNQ0 whole entry, looked up): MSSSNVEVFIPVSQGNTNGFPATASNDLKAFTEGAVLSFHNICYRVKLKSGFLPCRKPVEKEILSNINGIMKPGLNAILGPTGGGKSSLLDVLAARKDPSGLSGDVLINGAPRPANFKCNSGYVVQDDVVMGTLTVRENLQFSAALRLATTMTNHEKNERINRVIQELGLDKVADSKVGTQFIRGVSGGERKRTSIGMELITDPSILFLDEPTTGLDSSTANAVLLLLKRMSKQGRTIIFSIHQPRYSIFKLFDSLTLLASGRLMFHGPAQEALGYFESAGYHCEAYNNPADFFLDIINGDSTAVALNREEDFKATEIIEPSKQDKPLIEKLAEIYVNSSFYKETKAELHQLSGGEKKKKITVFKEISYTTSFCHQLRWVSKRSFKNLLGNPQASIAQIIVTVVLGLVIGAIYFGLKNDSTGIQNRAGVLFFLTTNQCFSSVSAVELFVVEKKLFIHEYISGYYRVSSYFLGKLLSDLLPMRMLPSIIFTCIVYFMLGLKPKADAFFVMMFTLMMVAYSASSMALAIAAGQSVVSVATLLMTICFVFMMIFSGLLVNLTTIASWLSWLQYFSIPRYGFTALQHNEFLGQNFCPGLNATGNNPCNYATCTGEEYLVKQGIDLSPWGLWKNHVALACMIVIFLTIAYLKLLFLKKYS
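Incubation: cells with compound and JC-1, 10 min at 25 °C, rotating, no wash / Test system: IgMXP3 (ABCG2) plus far-red-tagged CCRF-Adr (ABCB1) cells / Compound dosing: one concentration, 6.6 µM final / Also added: JC-1 fluorescent substrate / Evaluation: efflux inhibition in percent versus controls / Detection: flow cytometry, 530 nm JC-1 signal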
MEKK2mut PB1 HTS: MEK5 binding signal on mutant MEKK2 PB1, primary screen, biochemical, multiplex bead flow cytometry, Alexa488-MEK5 | Alexa488-MEK5 binding to MEKK2 mutant | 290,000 tested, 0.35% active | percent response, % at 10 µM; in the data active means percent response above about 24%, passing the limit was not always enough
MEKK3 PB1 HTS: modulators of MEKK3-MEK5 PB1 binding, primary screen, biochemical, wildtype MEKK3, multiplex bead flow cytometry, Alexa488-MEK5. binding response (% of control), % at 10 µM. bead-based flow cytometry, Alexa488-MEK5 binding to MEKK3; actives lie on both sides; 0 = blocked by unlabeled MEK5, 100 = vehicle. 290,000 tested, 1.4% active. Mitogen-activated protein kinase kinase kinase 3 (Homo sapiens), Q99759. AID 1529, 2009;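 active means binding response more than 3 SD above or below the average of its plate-row segment, actives on both sides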;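 further: Alexa488 bead fluorescence after subtracting the streptavidin-only scavenger bead signal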
WT yeast gro inh: growth inhibition of WT strain, primary screen, mitochondrial fusion inhibitor project, WT and mutant strains, chemical genetic. mitochondrial fusion phenotypic screen. inhibition, % at 10 µM. 190,000 tested, 2.1% active; in the data active means inhibition above about 58%; tested in S. cerevisiae
ABCB1 inh: ABCB1 efflux pump inhibitors, primary screen, cell-based, multiplex, flow cytometry, ABCG2 counter-screen; 190,000 tested, 0.067% active; ATP-dependent translocase ABCB1 (Homo sapiens), P08183; CCRF-Adr cells, JC-1 efflux; inhibition, % at 6.6 µM; in the data active means inhibition above about 40%;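 further: 0% = vehicle and 100% = reference inhibitor; higher value means more JC-1 retained so stronger ABCB1 efflux block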
MEKK2 WT-MEK5: modulators of MEK5 binding to wildtype MEKK2, primary screen, biochemical, multiplex bead flow cytometry, Alexa488-MEK5; Alexa488-MEK5 binding to MEKK2 WT; actives lie on both sides; binding response (% of control), % at 10 µM; 290,000 tested, 1.1% active; AID 1531, 2009; in the data active means binding response below about 67% or above about 130%
MEKK2wt confirm: modulators of MEK5 binding to wildtype MEKK2, confirmation, biochemical, single concentration, multiplex bead flow cytometry; shares compounds with MEKK3 PB1 HTS; Alexa488-MEK5 binding to MEKK2 WT; actives lie on both sides; binding response (% of control), % at 10 µM; 5,900 tested, 2.4% active; AID 1892, 2009; in the data active means binding response below about 16% or above about 210%; inactive means in between
MEKK2mut-MEK5: mutant MEKK2 PB1-MEK5 binding signal retest – biochemical, single concentration, multiplex bead flow cytometry, confirmation; shares compounds with MEKK3 PB1 HTS; Alexa488-MEK5 binding to MEKK2 mutant; percent response, % at 10 µM; 5,900 tested, 2% active; AID 1893, 2009; in the data active means percent response mostly above about 71%, no sharp cut-off; inactive means mostly below about 38%;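 further: higher means compound restores mutant binding toward wildtype level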
MEKK3-MEK5 inh: MEKK3 wild-type PB1 binding to MEK5, inhibitors, confirmation, biochemical, bead multiplex flow cytometry, single concentration, wildtype. shares compounds with MEKK3 PB1 HTS. Alexa488-MEK5 binding to MEKK3; active compounds read low. binding response (% of control), % at 10 µM. 5,900 tested, 1.8% active. AID 1894, 2009;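 active means binding response below 72% of control, or above a set upper limit, though filed actives all read lower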;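 further: 100% = DMSO only wells and 0% = binding blocked by excess unlabeled MEK5; lower values mean stronger disruption of MEK5 binding to MEKK3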
Starred values were filed as active, the others as inactive; · = not tested or not shown; [ ] = dose if it differs, or a comment.

SMILES | ABCG2 inh | MEKK2mut PB1 HTS | MEKK3 PB1 HTS | WT yeast gro inh | ABCB1 inh | MEKK2 WT-MEK5 | MEKK2wt confirm | MEKK2mut-MEK5 | MEKK3-MEK5 inh
Cc1cccc(NC(=O)COC(=O)c2cc(C)oc2C)c1 | 5 | 4 | 129* | 11 | 0 | 114 | 105 | 2 | 103
O=c1c(Cl)c(N2CCCCC2)cnn1-c1nc2ccccc2[nH]1 | 5 | 0 | 99 | 56 | 1 | 98 | · | · | ·
CC1(C)C(=O)C2(CCCCC2)C(=O)OC1c1cccn1-c1ccc([N+](=O)[O-])cc1 (stereo not drawn) | 12 | 0 | 133* | -31 | 4 | 107 | 103 | 3 | 101
COC(=O)N1C(=O)[C@@](c2ccccc2)(C(C)C)N1C(=O)OC | · | -13 | 94 | · | · | 83 | · | · | ·
C=CCOC(=O)C1=C[C@@H](c2ccc3c(c2)OCO3)C[C@@H](OCc2ccc(CO)cc2)O1 | 0 | 3 | 99 | 21 | 0 | 104 | · | · | ·
CC(=O)Oc1ccc(C(=O)[C@H]2[C@H]3C(=O)N(c4cccc5ccccc45)C(=O)[C@H]3[C@@H]3C=CC=NN32)cc1 | 0 | 0 | 179* | -9 | -1 | 101 | 101 | 2 | 103
CCC(C)n1c(SCC(=O)Nc2ccccc2C(F)(F)F)nc2ccsc2c1=O (stereo not drawn) | 13 | -6 | 95 | 18 | 3 | 93 | · | · | ·
COC(=O)c1c(NC(=O)CSc2nc(-c3ccco3)cc(C(F)(F)F)n2)sc2c1CCCC2 | 1 | -22 | 0.0*[inhibitor] | -20 | 0 | -8.0*[inhibitor] | 108 | 12 | 109
NC(N)=N/N=C/c1ccc(OCc2ccccc2)cc1 | 3 | 17 | 67 | 19 | 0 | 162*[inhibitor] | 154 | 29 | 114
Cc1ccc(CCN2CC(C(=O)NCCN3CCCCCC3)CC2=O)cc1 (stereo not drawn) | 0 | 62* | 107 | 44 | 0 | 161* | 151 | 72* | 108
COc1ccc(Cl)cc1NC(=O)NC(C)C | -2 | -13 | 47*[inhibitor] | 14 | -1 | 54 | 100 | -4 | 102
CC(OC(=O)c1cccs1)C(=O)NCc1ccccc1 (stereo not drawn) | 0 | 9 | 131* | -3 | 0 | 121 | 97 | -3 | 101
Cc1ccc(-c2nc3sc4c(c3c(=O)n2N)CCCC4)cc1 | 4 | -28 | 56*[inhibitor] | -1 | 1 | 66 | 106 | -2 | 99
O=C(Nc1ccc(N2CCOCC2)c(Cl)c1)c1cccnc1 | 4 | 2 | 101 | 18 | 1 | 98 | · | · | ·
COc1ccc(-c2csc(N(CCCN(C)C)C(=O)c3ccccc3Cl)n2)cc1 | · | 28* | 107 | · | · | 138* | 167 | 70* | 102
CC(C)NC(=O)NC(=O)COC(=O)/C=C/c1ccccc1[N+](=O)[O-] | 3 | -2 | 84 | -7 | 0 | 90 | · | · | ·
CN1C(=O)[C@@H]2[C@@H]3C[C@@H]([C@H]4ON=C(c5ccc(Cl)cc5)[C@@H]34)[C@@H]2C1=O | 0 | -1 | 102 | -1 | 0 | 101 | · | · | ·
C/C=C\C=C/C(=O)Nc1cccc(C2=NOC3(C2)C[C@@H](C(N)=O)N(C(=O)COc2ccc(Cl)cc2)C3)c1 (stereo partly drawn) | · | 2 | 95 | · | · | 97 | · | · | ·
Cn1cc(CN2CCN(c3ccccc3)CC2)c2ccccc21 | 0 | -9 | 73*[inhibitor] | 6 | 2 | 92 | 112 | 10 | 108
Cc1ccc(/C(N)=N/OC(=O)N2c3ccccc3Sc3ccccc32)cc1 | · | 0 | 99 | · | · | 97 | · | · | ·
COc1ccc(NC(=O)CCN2C(=O)c3ccncc3C2=O)cc1OC | · | -4 | 98 | · | · | 98 | · | · | ·
COc1ccc(N2C(=O)CCC2(C#N)c2ccc(Br)cc2)cc1 (stereo not drawn) | 11 | -25 | 49*[inhibitor] | -17 | 1 | 63 | 98 | -5 | 102
CC1(c2ccc(OC(F)F)cc2)NC(=O)N(CC(=O)Nc2ccc(Cl)cc2F)C1=O (stereo not drawn) | · | -1 | 101 | · | · | 96 | · | · | ·
O=C1CCN(CCc2ccccc2)CCN1[C@H](CSc1ccc(Br)cc1)Cc1ccccc1 | · | 2 | 118 | · | · | 154* | 142 | 36 | 105
Cc1nn(C)cc1CNC(=O)c1cccc(Br)c1 | 0 | 8 | 122* | 9 | 0 | 96 | 99 | 2 | 97
SMILES | ABCG2 inh | MEKK2mut PB1 HTS | MEKK3 PB1 HTS | WT yeast gro inh | ABCB1 inh | MEKK2 WT-MEK5 | MEKK2wt confirm | MEKK2mut-MEK5 | MEKK3-MEK5 inh
Cc1ccc(N(CC(O)CN2C(=O)NC(C)(C)C2=O)S(=O)(=O)c2ccc([N+](=O)[O-])cc2)cc1 (stereo not drawn) | · | 0 | 103 | · | · | 108 | · | · | ·
C/C(=C\C(=O)O)C12CC3CC(CC(C3)C1)C2 | 1 | 6 | 102 | 9 | 0 | 109 | · | · | ·
CCOC(=O)c1cc(NC(=O)c2ccco2)ccc1N1CCOCC1 | 2 | -22 | 27*[inhibitor] | -8 | 0 | 35*[inhibitor] | 111 | 8 | 109
CCN(CC(O)CON=C1c2ccccc2-c2ccccc21)S(=O)(=O)c1ccc(Cl)cc1 (stereo not drawn) | 8 | -1 | 107 | 7 | 1 | 102 | · | · | ·
Cc1nc2sccn2c(=O)c1S(=O)(=O)Nc1ccc(N2CCN(S(C)(=O)=O)CC2)cc1 | · | -2 | 99 | · | · | 101 | · | · | ·
C=CCOc1nc2c(c(=O)n(C)c(=O)n2C)n1Cc1c(Cl)cccc1Cl | 48 | -6 | 81*[inhibitor] | -1 | 2 | 89 | 100 | -4 | 104
CCN1CCCC1CNC(=O)C1CCN(Cc2nc(-c3cccc(Br)c3)oc2C)CC1 (stereo not drawn) | 2 | · | · | -4 | 1 | · | · | · | ·
CSc1ccc(NC(=O)NCCCN2CCC(Cc3ccccc3)CC2)cc1 | · | 30* | 111 | · | · | 162* | 185 | 40 | 112
Cn1c(=O)cc(OCCCC(=O)NCc2cccnc2)c2ccccc21 | 2 | -16 | 48*[inhibitor] | -8 | 0 | 51 | 100 | -3 | 99
COC(=O)c1cc(C(=O)OC)cc(N2C(=O)CC(NNC(=O)c3ccc(C)cc3)C2=O)c1 (stereo not drawn) | 4 | -1 | 61*[inhibitor] | -5 | -1 | 89 | 102 | 4 | 102

Source: PubChem BioAssay
